Data set [1] has as its system UMSCC14A. Description: Cytotoxicity against human UMSCC14A cells at 1.25 to 80 uM up to 48 hrs by ATP-based luminescent proliferation assay. It counts as functional, cell-based. The procedure, abridged:
(§1)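 Floor-of-mouth OSCC lines (UMSCC1, UMSCC14A) and nonmalignant primary human epidermal keratinocytes were treated at 1.25–80 μM for 24 and 48 h. Growth was measured by ATP-based luminescent proliferation assay, and OSCC vs keratinocytes was compared by two-way ANOVA.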

In data set [2] the test system is UMSCC1. Briefly: Cytotoxicity against human UMSCC1 cells at 1.25 to 80 uM up to 48 hrs by ATP-based luminescent proliferation assay. The data set is classed as functional, cell-based. The procedure, abridged:
as §1

A short description of data set [3]: Cytotoxicity against human HEK cells at 1.25 to 80 uM after 24 hrs by ATP-based luminescent proliferation assay. It counts as cell-based. The procedure, abridged: as §1
A short description of data set [4]: Cytotoxicity against human HEK cells at 1.25 to 80 uM after 48 hrs by ATP-based luminescent proliferation assay. The data set is classed as cell-based. A digest of the protocol: as §1
Data set [5] has as its system MEF. Description: Activation of unfolded protein response in Atf4-deficient mouse MEF assessed as effect on Puma expression at 40 uM after 6 hrs by qRT-PCR analysis. It counts as functional, cell-based. The procedure, abridged: (§2)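 Atf4-null murine embryonic fibroblasts and wildtype littermate controls were exposed to 40 μM for 6 h, with 2.5 μg/mL tunicamycin as comparator. cDNA libraries were made from the cells, and Noxa, Puma and Trb3 transcripts were quantified by qRT-PCR.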

The test system of data set [6] is MEF. Description: Activation of unfolded protein response in Atf4-deficient mouse MEF assessed as effect on Trb3 expression at 40 uM after 6 hrs by qRT-PCR analysis. The data set is classed as functional, cell-based. The procedure, abridged: as §2
(Real-time PCR tracks product formation cycle by cycle.)

Data set [7] relates to MEF. Description: Activation of unfolded protein response in Atf4-deficient mouse MEF assessed as effect on Noxa expression at 40 uM after 6 hrs by qRT-PCR analysis. It counts as functional, cell-based. A digest of the protocol: as §2
The nature of data set [8]: Activation of unfolded protein response in human UMSC23 cells assessed as increase of ATF3 expression at 40 uM after 6 to 12 hrs by qRT-PCR analysis. The data set is classed as functional, cell-based.
Data set [9] concerns MEF. Briefly: Antiproliferative activity against Chop-deficient mouse MEF after 16 hrs by ATP-based luminescent proliferation assay. It counts as functional, cell-based. The procedure, abridged: (§3)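 Atf4−/− and Chop−/− murine embryonic fibroblasts, each with wildtype littermate controls, were dosed across a concentration series for 16 h. Proliferation was read by ATP-based luminescence, and wildtype vs null was compared by two-way ANOVA (dose, interaction).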

Data set [10] relates to MEF. Briefly: Antiproliferative activity against Atf4-deficient mouse MEF after 16 hrs by ATP-based luminescent proliferation assay. It counts as functional, cell-based. The procedure, abridged: as §3
Data set [11] is described as follows: Activation of unfolded protein response in human UMSC23 cells assessed as increase of BiP/GRP78 expression at 40 uM after 6 to 12 hrs by qRT-PCR analysis. It counts as functional, cell-based.
Data set [12] has as its system UMSCC1. Description: Activation of unfolded protein response in human UMSCC1 cells assessed as increase of BiP/GRP78 expression at 40 uM after 6 to 12 hrs by qRT-PCR analysis. It counts as functional, cell-based. The procedure, abridged:
(§4)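 UMSCC1 oral squamous carcinoma cells were treated for 6 or 12 h, and UPR marker transcripts were quantified by qRT-PCR.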

Data set [13] concerns UMSCC1. Description: Activation of unfolded protein response in human UMSCC1 cells assessed as increase of GADD34 expression at 40 uM after 6 to 12 hrs by qRT-PCR analysis. The data set is classed as functional, cell-based. The procedure, abridged:
as §4

Data set [14] relates to UMSCC14A. Briefly: Activation of unfolded protein response in human UMSCC14A cells assessed as increase of CHOP expression at 40 uM after 6 to 12 hrs by qRT-PCR analysis. The data set is classed as functional, cell-based.
The subject of data set [15] is UMSCC14A. Briefly: Activation of unfolded protein response in human UMSCC14A cells assessed as increase of spliced XBP1 expression at 40 uM after 6 to 12 hrs by qRT-PCR analysis. It counts as functional, cell-based.
The subject of data set [16] is UMSCC1. Description: Activation of unfolded protein response in human UMSCC1 cells assessed as increase of CHOP expression at 40 uM after 6 to 12 hrs by qRT-PCR analysis. The data set is classed as functional, cell-based. A digest of the protocol:
as §4

Data set [17] relates to MEF. Description: Antiproliferative activity against mouse MEF harboring eIF2-alpha (Ser51Ala) mutant after 16 hrs by ATP-based luminescent proliferation assay. It counts as functional, cell-based.
The nature of data set [18]: Activation of unfolded protein response in human UMSC23 cells assessed as increase of GADD34 expression at 40 uM after 6 to 12 hrs by qRT-PCR analysis. The data set is classed as functional, cell-based.
Data set [19] relates to UMSCC14A. Description: Activation of unfolded protein response in human UMSCC14A cells assessed as increase of GADD34 expression at 40 uM after 6 to 12 hrs by qRT-PCR analysis. It counts as functional, cell-based.
A short description of data set [20]: Activation of unfolded protein response in human UMSC23 cells assessed as increase of CHOP expression at 40 uM after 6 to 12 hrs by qRT-PCR analysis. It counts as functional, cell-based.
Data set [21] concerns UMSCC1. Briefly: Activation of unfolded protein response in human UMSCC1 cells assessed as increase of spliced XBP1 expression at 40 uM after 6 to 12 hrs by qRT-PCR analysis. It counts as functional, cell-based. The procedure, abridged: as §4
Data set [22] deals with UMSCC14A. Briefly: Activation of unfolded protein response in human UMSCC14A cells assessed as increase of ATF3 expression at 40 uM after 6 to 12 hrs by qRT-PCR analysis. The data set is classed as functional, cell-based.
Data set [23] concerns UMSCC14A. Briefly: Activation of unfolded protein response in human UMSCC14A cells assessed as increase of BiP/GRP78 expression at 40 uM after 6 to 12 hrs by qRT-PCR analysis. The data set is classed as functional, cell-based.
Data set [24] deals with UMSCC1. Description: Activation of unfolded protein response in human UMSCC1 cells assessed as increase of ATF3 expression at 40 uM after 6 to 12 hrs by qRT-PCR analysis. It counts as functional, cell-based. The procedure, abridged: as §4
Data set [25] in a line: Activation of unfolded protein response in human UMSC23 cells assessed as increase of spliced XBP1 expression at 40 uM after 6 to 12 hrs by qRT-PCR analysis. It counts as functional, cell-based.

Molecules are shown by their SMILES. Active and inactive are the calls of the source. No cut-off for these calls is given here.

As to `COC(=O)N[C@H]1[C@@H](C)O[C@@H](O[C@H]2C/C=C(\C)[C@@H]3C=C[C@@H]4[C@@H](O[C@H]5C[C@@H](O[C@H]6C[C@@H](O)[C@@H](O[C@@H]7C[C@@H](O)[C@@H](OC)[C@H](C)O7)[C@H](C)O6)[C@@H](O)[C@H](C)O5)[C@@H](C)C[C@H](C)[C@H]4[C@]3(C)C(=O)C3=C(O)[C@@]4(C[C@@H](C)C(CO)=C[C@H]4/C=C/2C)OC3=O)C[C@]1(C)O`, the outcome in the data set with UMSCC14A [1] and in the data set on UMSCC1 [2] was Active. Further, the Activity result in [3] was “Non-toxic”.

Regarding `COC(=O)N[C@H]1[C@@H](C)O[C@@H](O[C@H]2C/C=C(\C)[C@@H]3C=C[C@@H]4[C@@H](O[C@H]5C[C@@H](O[C@H]6C[C@@H](O)[C@@H](O[C@@H]7C[C@@H](O)[C@@H](OC)[C@H](C)O7)[C@H](C)O6)[C@@H](O)[C@H](C)O5)[C@@H](C)C[C@H](C)[C@H]4[C@]3(C)C(=O)C3=C(O)[C@@]4(C[C@@H](C)C(C)=C[C@H]4/C=C/2C)OC3=O)C[C@]1(C)[N+](=O)[O-]`, the result in the data set on UMSCC14A [1] and in the data set on UMSCC1 [2] was Active. Further, the Activity entry in data set [3] is “Non-toxic”; in data set [4] it was “Toxic”.

On to `COC(=O)N[C@H]1[C@@H](C)O[C@@H](O[C@H]2C/C=C(\C)[C@@H]3C=C[C@@H]4[C@@H](O[C@H]5C[C@@H](O[C@H]6C[C@@H](O)[C@@H](O[C@@H]7C[C@@H](O)[C@@H](OC)[C@H](C)O7)[C@H](C)O6)[C@@H](O)[C@H](C)O5)[C@@H](C)C[C@H](C)[C@H]4[C@]3(C)C(=O)C3=C(O)[C@@]4(C[C@@H](C)C(CO)=C[C@H]4/C=C/2C)OC3=O)C[C@]1(C)[N+](=O)[O-]`, for which the outcome in the data set on UMSCC14A [1] and in the data set on UMSCC1 [2] was Active. In addition, the result in the data set on MEF [5], in the data set on MEF [6] and in the data set on MEF [7] was inactive. The Activity entry in data set [3] is on record as “Non-toxic”; in [4], “Toxic”.

On to `COC(=O)N[C@H]1[C@@H](C)O[C@@H](O[C@H]2C/C=C(\C)[C@@H]3C=C[C@@H]4[C@@H](O[C@H]5C[C@@H](O[C@H]6C[C@@H](O)[C@@H](O)[C@H](C)O6)[C@@H](O)[C@H](C)O5)[C@@H](C)C[C@H](C)[C@H]4[C@]3(C)C(=O)C3=C(O)[C@@]4(C[C@@H](C)C(C)=C[C@H]4/C=C/2C)OC3=O)C[C@]1(C)[N+](=O)[O-]`, for which the result (in the data set on UMSCC14A [1]; in data set [8]; in data set [11]; in the data set on UMSCC1 [12]; with UMSCC1 [13]; with UMSCC14A [14]) was Active. Further, the result (in the data set with UMSCC14A [15]; with UMSCC1 [16]; in the data set on UMSCC1 [2]; in data set [18]; in the data set on UMSCC14A [19]; in data set [20]) was Active. Further, the outcome (with UMSCC1 [21]; in the data set with UMSCC14A [22]; in the data set on UMSCC14A [23]; in the data set with UMSCC1 [24]; in data set [25]) was Active. The outcome in the data set on MEF [5], in the data set on MEF [9], with MEF [10], in the data set with MEF [6], with MEF [17] and in the data set on MEF [7] was inactive. In addition, the Activity entry in [3] is “Non-toxic”.

The record behind these values is ChEMBL document CHEMBL3621187, “Novel Lobophorins Inhibit Oral Cancer Cell Growth and Induce Atf4- and Chop-Dependent Cell Death in Murine Fibroblasts” (ACS Med Chem Lett, 2015).
